Experiment [1] concerns the target T1, Aurora kinase A (Homo sapiens, UniProt O14965).
T1 sequence (O14965 whole entry): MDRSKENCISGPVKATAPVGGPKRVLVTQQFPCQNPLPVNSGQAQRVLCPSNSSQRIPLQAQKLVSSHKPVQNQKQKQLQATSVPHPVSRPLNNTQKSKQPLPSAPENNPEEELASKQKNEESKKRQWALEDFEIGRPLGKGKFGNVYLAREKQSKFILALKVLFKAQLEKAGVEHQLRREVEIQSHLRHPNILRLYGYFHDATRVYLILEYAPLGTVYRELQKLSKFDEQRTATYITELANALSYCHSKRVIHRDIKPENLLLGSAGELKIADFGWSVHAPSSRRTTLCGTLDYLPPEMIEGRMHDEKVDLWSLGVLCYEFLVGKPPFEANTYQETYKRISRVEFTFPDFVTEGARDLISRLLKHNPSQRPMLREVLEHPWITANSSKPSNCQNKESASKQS
Kind of experiment: Inhibition of GST-tagged human recombinant Aurora A kinase domain (123 to 401 residues) expressed in Sf9 cells after 120 mins by kinase-glo luminescence assay. Background: Kinase-Glo measures the ATP left after a reaction by luminescence.

Experiment [2] addresses T2, Aurora kinase B (Homo sapiens, UniProt Q96GD4). Kind of experiment: Inhibition of human recombinant full length Aurora-B (1 to 344 residues) expressed in Sf9 cells after 90 mins by kinase-glo luminescence assay.
The target in experiment [3] is T1, Aurora kinase A. Kind of experiment: Inhibition of Aurora-A autophosphorylation at Thr288 in human HCT116 cells after 1 hr by Western blot analysis. The class given is cell-based. An outline of the steps:
(§1)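 HCT116 cells arrested in mitosis with 200 nM nocodazole for 24 h, then exposed to compound for 1 h over 9 concentrations. Lysed in Laemmli buffer, SDS-PAGE, PVDF immunoblot for phospho-Aurora-A Thr288 / Aurora-B Thr232 with HRP secondary and chemiluminescence. IC50 derived from blot profiles.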
In general terms: Immunoblotting shows a protein as a band on a membrane.

Experiment [4] deals with HeLa. Nature of the experiment: Decrease in mitotic index in human HeLa cells after 10 to 12 hrs post thymidine block by pHH3Ser10/Hoechst33342 staining-based immunofluorescence analysis. In kind it is functional, cell-based. An outline of the steps:
(§2)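 HeLa cells synchronized by thymidine block, released and treated with compound, fixed at set times (4% paraformaldehyde, 30 min), permeabilized with 0.1% Triton X-100, blocked in 1% BSA. Stained with anti-pHH3Ser10 (1:500, 1.5 h, RT) and Alexa-594 secondary, Hoechst 33342 counterstain. Mitotic index is the percentage of pHH3Ser10-positive cells among about 2000-3000 cells per condition.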

The subject of a further experiment is HCT-116. Kind of experiment: Cytotoxicity against human HCT116 cells. The class given is functional, cell-based.
The next experiment concerns Detroit 551. Nature of the experiment: Cytotoxicity against human Detroit 551 cells. The class given is cell-based.
The target in experiment [5] is T2, Aurora kinase B. Kind of experiment: Inhibition of Aurora-B autophosphorylation at Thr232 in human HCT116 cells after 1 hr by Western blot analysis. The class given is cell-based. An outline of the steps:
as §1

Experiment [6] relates to HeLa. Kind of experiment: Increase in mitotic index in human HeLa cells after 10 to 12 hrs post thymidine block by pHH3Ser10/Hoechst33342 staining-based immunofluorescence analysis. The class given is functional, cell-based. An outline of the steps:
as §2

pIC50: −log10 of the molar value. The source made the active and inactive calls. No cut-off for these calls is given here. Bounds are passed on as bounds.

The term pIC50 denotes the negative decadic logarithm of the IC50, by convention in mol/L.

T2 sequence (Q96GD4 whole entry, the tested form may be a part): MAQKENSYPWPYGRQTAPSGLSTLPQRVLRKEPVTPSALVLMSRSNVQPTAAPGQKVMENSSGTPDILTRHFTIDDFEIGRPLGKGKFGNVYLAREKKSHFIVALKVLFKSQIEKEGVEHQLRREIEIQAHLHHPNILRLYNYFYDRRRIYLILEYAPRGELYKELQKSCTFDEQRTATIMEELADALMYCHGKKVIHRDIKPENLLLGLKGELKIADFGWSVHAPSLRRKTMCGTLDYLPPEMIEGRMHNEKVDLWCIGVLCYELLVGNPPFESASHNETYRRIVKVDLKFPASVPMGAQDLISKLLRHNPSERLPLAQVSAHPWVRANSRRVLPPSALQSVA

Turning to `Cc1ccccc1NC(=O)Nc1ccc(CCNc2ncnc3oc(-c4ccccc4)c(Cl)c23)cc1`, the pIC50 on Aurora kinase A [1] is 7.08; on Aurora kinase B [2] it was 7.22.
Regarding `O=C(Nc1ccc(CCNc2ncnc3oc(-c4ccccc4)c(Cl)c23)cc1)Nc1cccc(CN2CCC(O)CC2)c1`, the figures for the pIC50 on Aurora kinase A [1] and on Aurora kinase B [2] were 7.17 and 7.08, respectively.
Take `CCc1cccc(NC(=O)Nc2ccc(CCNc3ncnc4oc(-c5ccccc5)c(Cl)c34)cc2)c1`: the negative logarithm of the IC50 (pIC50) on Aurora kinase A [1] was 7.18; at Aurora kinase B [2], 7.06.
For `CCc1ccc(NC(=O)Nc2ccc(CCNc3ncnc4oc(-c5ccccc5)c(Cl)c34)cc2)cc1` the same measures were 6.86 and 6.35.
As for `CC(C)c1ccccc1NC(=O)Nc1ccc(CCNc2ncnc3oc(-c4ccccc4)c(Cl)c23)cc1`, the pIC50 at Aurora kinase A [1] is 6.28; on Aurora kinase B [2], 6.47.
Turning to `O=C(Nc1ccc(CCNc2ncnc3oc(-c4ccccc4)c(Cl)c23)cc1)Nc1ccccc1CN1CCC(O)CC1`, the pIC50 was 5.82 on Aurora kinase A [3]; 6.51 in the experiment with HCT-116; 6.64 at Aurora kinase A [1]; 5.46 in the experiment on Detroit 551; 6.88 against Aurora kinase B [5]; 7.10 on Aurora kinase B [2]. In the experiment with HeLa [4], the outcome was Active.
As for `CCN(CC)Cc1cccc(NC(=O)Nc2ccc(CCNc3ncnc4oc(-c5ccccc5)c(Cl)c34)cc2)c1`, the pIC50 on Aurora kinase A [1] is 7.67; at Aurora kinase B [2] it was 6.92.
For the molecule `Cc1ccc(NC(=O)Nc2ccc(CCNc3ncnc4oc(-c5ccccc5)c(Cl)c34)cc2)cc1`, the pIC50 was 7.26 on Aurora kinase A [1] and 7.13 at Aurora kinase B [2].
The corresponding values for `O=C(Nc1ccc(CCNc2ncnc3oc(-c4ccccc4)c(Cl)c23)cc1)Nc1cccc(CN2CCCCC2)c1` are 7.04 and 6.99.
The corresponding values for `CC(C)Cc1ccccc1NC(=O)Nc1ccc(CCNc2ncnc3oc(-c4ccccc4)c(Cl)c23)cc1` are less than 6.00 and 6.15.
For `CC(C)c1cccc(NC(=O)Nc2ccc(CCNc3ncnc4oc(-c5ccccc5)c(Cl)c34)cc2)c1` the same measures were 6.63 and 6.18.
Take `CN(C)Cc1ccc(NC(=O)Nc2ccc(CCNc3ncnc4oc(-c5ccccc5)c(Cl)c34)cc2)cc1`: the pIC50 at Aurora kinase A [1] is 7.01; on Aurora kinase B [2], 6.34.
Consider `O=C(Nc1ccc(CCNc2ncnc3oc(-c4ccccc4)c(Cl)c23)cc1)Nc1ccc(CN2CCCCC2)cc1`, for which the negative-log IC50 (pIC50) at Aurora kinase A [1] is 6.35; at Aurora kinase B [2], 6.01.
For `O=C(Nc1ccc(CCNc2ncnc3oc(-c4ccccc4)c(Cl)c23)cc1)Nc1ccccc1CN1CCCCC1` the same measures were 6.70 and 6.92.
In the case of `CCN(C)Cc1cccc(NC(=O)Nc2ccc(CCNc3ncnc4oc(-c5ccccc5)c(Cl)c34)cc2)c1`, the negative logarithm of the IC50 (pIC50) on Aurora kinase A [3] is 6.88; in the experiment on HCT-116 it was 6.47; at Aurora kinase A [1], 8.05; with Detroit 551, 5.01; against Aurora kinase B [5], less than 5.00; on Aurora kinase B [2], 6.85.
Turning to `CCc1ccccc1NC(=O)Nc1ccc(CCNc2ncnc3oc(-c4ccccc4)c(Cl)c23)cc1`, the figures for the pIC50 at Aurora kinase A [1] and at Aurora kinase B [2] were 6.75 and 7.18, respectively.
Regarding `O=C(Nc1ccccc1)Nc1ccc(CCNc2ncnc3oc(-c4ccccc4)c(Cl)c23)cc1`, the negative-log IC50 (pIC50) against Aurora kinase A [3] is 6.41; in the experiment with HCT-116 it was 6.82; on Aurora kinase A [1], 7.28; in the experiment with Detroit 551, 5.14; against Aurora kinase B [5], 6.72; on Aurora kinase B [2], 7.18. Moreover, the outcome in the experiment on HeLa [6] was Active.
Regarding `CCN(CC)Cc1ccc(NC(=O)Nc2ccc(CCNc3ncnc4oc(-c5ccccc5)c(Cl)c34)cc2)cc1`, the values for the pIC50 on Aurora kinase A [1] and at Aurora kinase B [2] were 6.63 and 6.08, respectively.
Consider `CN(C)Cc1cccc(NC(=O)Nc2ccc(CCNc3ncnc4oc(-c5ccccc5)c(Cl)c34)cc2)c1`, for which the pIC50 on Aurora kinase A [3] was 7.22; in the experiment with HCT-116, 6.24; on Aurora kinase A [1], 7.70; with Detroit 551, 5.30; against Aurora kinase B [5], less than 5.00; at Aurora kinase B [2], 6.70. The result with HeLa [6] was Active.
With `CCN(CC)Cc1ccccc1NC(=O)Nc1ccc(CCNc2ncnc3oc(-c4ccccc4)c(Cl)c23)cc1`, the pIC50 on Aurora kinase A [1] is 6.34; at Aurora kinase B [2], 6.28.
For `CC(C)Cc1ccc(NC(=O)Nc2ccc(CCNc3ncnc4oc(-c5ccccc5)c(Cl)c34)cc2)cc1` the same measures were less than 6.00 and less than 6.00.
The corresponding values for `O=C(Nc1ccc(CCNc2ncnc3oc(-c4ccccc4)c(Cl)c23)cc1)Nc1ccc(CN2CCC(O)CC2)cc1` are 6.82 and 6.45.
The corresponding values for `Cc1cccc(NC(=O)Nc2ccc(CCNc3ncnc4oc(-c5ccccc5)c(Cl)c34)cc2)c1` are 7.28 and 7.13.
Regarding `CC(C)Cc1cccc(NC(=O)Nc2ccc(CCNc3ncnc4oc(-c5ccccc5)c(Cl)c34)cc2)c1`, the figures for the pIC50 on Aurora kinase A [1] and at Aurora kinase B [2] were 6.61 and less than 6.00, respectively.
Consider `CC(C)c1ccc(NC(=O)Nc2ccc(CCNc3ncnc4oc(-c5ccccc5)c(Cl)c34)cc2)cc1`, for which the pIC50 at Aurora kinase A [1] and on Aurora kinase B [2] was less than 6.00 throughout.
For the molecule `CN(C)Cc1ccccc1NC(=O)Nc1ccc(CCNc2ncnc3oc(-c4ccccc4)c(Cl)c23)cc1`, the negative-log IC50 (pIC50) on Aurora kinase A [3] is 7.13; in the experiment with HCT-116, 7.15; in the experiment with Detroit 551, 5.51; against Aurora kinase B [5], 7.63. Further, the outcome in the experiment with HeLa [4] was Active.

Values taken from ChEMBL document CHEMBL4152212, “Design and synthesis of BPR1K653 derivatives targeting the back pocket of Aurora kinases for selective isoform inhibition” (Eur J Med Chem, 2018).
